Reference: ChEMBL document CHEMBL4382192, “Discovery of a potent dual ALK and EGFR T790M inhibitor” (Eur J Med Chem, 2017)

What was measured:
[1] = target: NUAK family SNF1-like kinase 2 (Homo sapiens) (UniProt Q9H093); assay: Binding affinity to wild-type human partial length SNARK (P22 to A333 residues) expressed in mammalian expression system assessed as residual binding level at 1 uM by Kinomescan method relative to control
[2] = target: Ephrin type-B receptor 3 (Homo sapiens) (UniProt P54753); assay: Binding affinity to wild-type human partial length EPHB3 (Q599 to T928 residues) expressed in bacterial expression system assessed as residual binding level at 1 uM by Kinomescan method relative to control
[3] = target: Dual specificity protein kinase CLK4 (Homo sapiens) (UniProt Q9HAZ1); assay: Binding affinity to wild-type human partial length CLK4 (R135 to K481 residues) expressed in bacterial expression system assessed as residual binding level at 1 uM by Kinomescan method relative to control
Chain of Dual specificity protein kinase CLK4 (Homo sapiens) (Q9HAZ1 whole entry, looked up, the tested form may be a part): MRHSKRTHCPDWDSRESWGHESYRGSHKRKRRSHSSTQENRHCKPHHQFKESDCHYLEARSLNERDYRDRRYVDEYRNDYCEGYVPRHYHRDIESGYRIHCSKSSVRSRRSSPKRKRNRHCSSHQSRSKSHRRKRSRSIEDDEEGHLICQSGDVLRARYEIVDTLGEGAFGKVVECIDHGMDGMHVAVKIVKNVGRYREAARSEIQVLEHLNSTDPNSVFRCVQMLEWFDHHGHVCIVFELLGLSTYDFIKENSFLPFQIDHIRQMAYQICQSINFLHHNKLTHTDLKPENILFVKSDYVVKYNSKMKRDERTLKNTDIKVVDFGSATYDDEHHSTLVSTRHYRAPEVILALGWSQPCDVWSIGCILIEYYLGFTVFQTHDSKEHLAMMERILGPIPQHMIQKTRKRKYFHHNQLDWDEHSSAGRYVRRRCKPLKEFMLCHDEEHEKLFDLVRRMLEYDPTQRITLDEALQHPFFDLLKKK

[4] = target: RAC-gamma serine/threonine-protein kinase (Homo sapiens) (UniProt Q9Y243); assay: Binding affinity to wild-type human partial length AKT3 expressed in bacterial expression system assessed as residual binding level at 1 uM by Kinomescan method relative to control
Chain of RAC-gamma serine/threonine-protein kinase (Homo sapiens) (Q9Y243 whole entry, the tested form may be a part): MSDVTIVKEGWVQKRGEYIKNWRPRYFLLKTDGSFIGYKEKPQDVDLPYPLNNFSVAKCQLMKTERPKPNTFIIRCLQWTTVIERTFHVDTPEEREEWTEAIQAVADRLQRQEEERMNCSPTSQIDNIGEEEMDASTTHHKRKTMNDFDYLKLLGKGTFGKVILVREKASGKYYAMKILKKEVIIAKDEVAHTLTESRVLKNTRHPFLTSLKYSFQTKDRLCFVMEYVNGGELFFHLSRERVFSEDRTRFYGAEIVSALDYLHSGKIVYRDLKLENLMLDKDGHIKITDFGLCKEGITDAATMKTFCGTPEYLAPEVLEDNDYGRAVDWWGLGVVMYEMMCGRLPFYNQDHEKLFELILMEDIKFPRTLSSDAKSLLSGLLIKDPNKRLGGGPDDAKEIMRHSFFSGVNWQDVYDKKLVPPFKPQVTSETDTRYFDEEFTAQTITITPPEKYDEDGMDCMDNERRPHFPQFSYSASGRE

[5] = target: Tyrosine-protein kinase Lyn (Homo sapiens) (UniProt P07948); assay: Binding affinity to wild-type human partial length LYN (C219 to Q511 residues) expressed in bacterial expression system assessed as residual binding level at 1 uM by Kinomescan method relative to control
[6] = target: Mitogen-activated protein kinase kinase kinase 1 (Homo sapiens) (UniProt Q13233); assay: Binding affinity to wild-type human partial length MAP3K1 (L1202 to W1512 residues) expressed in mammalian expression system assessed as residual binding level at 1 uM by Kinomescan method relative to control
[7] = target: Receptor-interacting serine/threonine-protein kinase 4 (Homo sapiens) (UniProt P57078); assay: Binding affinity to wild-type human partial length RIPK4 (M1 to V303 residues) expressed in mammalian expression system assessed as residual binding level at 1 uM by Kinomescan method relative to control
[8] = test system: Tyrosine-protein kinase ABL1 (Homo sapiens), P00519 [T315I]; assay: Binding affinity to human non-phosphorylated ABL1 T315I mutant (S229 to K512 residues) expressed in mammalian expression system assessed as residual binding level at 1 uM by Kinomescan method relative to control
How it was run: (§1)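 Kinome-wide selectivity panel run by the KINOMEscan method, with the test compound at a single concentration of 1 μM. Wild-type and mutant kinases were profiled in the same screen.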

[9] = target: Mitogen-activated protein kinase kinase kinase kinase 3 (Homo sapiens) (UniProt Q8IVH8); assay: Binding affinity to wild-type human partial length MAP4K3 (M1 to D301 residues) expressed in bacterial expression system assessed as residual binding level at 1 uM by Kinomescan method relative to control
Chain of Mitogen-activated protein kinase kinase kinase kinase 3 (Homo sapiens) (Q8IVH8 whole entry, the tested form may be a part): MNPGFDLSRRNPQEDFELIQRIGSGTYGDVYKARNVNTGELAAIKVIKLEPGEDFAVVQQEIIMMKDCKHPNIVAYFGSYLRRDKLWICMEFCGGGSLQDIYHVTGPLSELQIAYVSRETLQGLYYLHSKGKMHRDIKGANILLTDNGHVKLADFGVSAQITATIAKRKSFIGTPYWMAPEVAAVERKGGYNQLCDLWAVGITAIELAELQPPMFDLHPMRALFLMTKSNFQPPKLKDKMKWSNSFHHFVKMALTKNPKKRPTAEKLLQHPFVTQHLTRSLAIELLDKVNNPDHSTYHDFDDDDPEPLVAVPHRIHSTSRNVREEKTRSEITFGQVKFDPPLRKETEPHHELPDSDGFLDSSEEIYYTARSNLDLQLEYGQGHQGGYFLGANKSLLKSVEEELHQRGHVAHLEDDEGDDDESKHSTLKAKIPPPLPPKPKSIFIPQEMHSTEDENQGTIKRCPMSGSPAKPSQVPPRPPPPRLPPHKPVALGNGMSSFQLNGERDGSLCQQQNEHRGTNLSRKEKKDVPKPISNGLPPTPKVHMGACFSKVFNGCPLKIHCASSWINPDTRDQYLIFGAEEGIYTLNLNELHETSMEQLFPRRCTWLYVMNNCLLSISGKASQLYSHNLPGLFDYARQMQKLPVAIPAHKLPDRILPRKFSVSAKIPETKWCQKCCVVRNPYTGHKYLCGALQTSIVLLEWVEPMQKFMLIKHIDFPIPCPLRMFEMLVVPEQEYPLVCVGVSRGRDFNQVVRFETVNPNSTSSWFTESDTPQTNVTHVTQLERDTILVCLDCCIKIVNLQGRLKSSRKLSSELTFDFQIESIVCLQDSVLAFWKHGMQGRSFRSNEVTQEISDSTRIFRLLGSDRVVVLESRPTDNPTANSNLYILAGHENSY

[10] = target: Mitogen-activated protein kinase kinase kinase 2 (Homo sapiens) (UniProt Q9Y2U5); assay: Binding affinity to wild-type human partial length MAP3K2 (S315 to H619 residues) expressed in mammalian expression system assessed as residual binding level at 1 uM by Kinomescan method relative to control
[11] = target: Tyrosine-protein kinase Mer (Homo sapiens) (UniProt Q12866); assay: Binding affinity to wild-type human partial length MERTK (R557 to L884 residues) expressed in bacterial expression system assessed as residual binding level at 1 uM by Kinomescan method relative to control
[12] = target: Vascular endothelial growth factor receptor 2 (Homo sapiens) (UniProt P35968); assay: Binding affinity to wild-type human partial length VEGFR2 (R787 to P1253 residues) expressed in mammalian expression system assessed as residual binding level at 1 uM by Kinomescan method relative to control
[13] = target: Mitogen-activated protein kinase 13 (Homo sapiens) (UniProt O15264); assay: Binding affinity to wild-type human full length p38-delta (M1 to L365 residues) expressed in bacterial expression system assessed as residual binding level at 1 uM by Kinomescan method relative to control
Chain of Mitogen-activated protein kinase 13 (Homo sapiens) (O15264 whole entry, the tested form may be a part): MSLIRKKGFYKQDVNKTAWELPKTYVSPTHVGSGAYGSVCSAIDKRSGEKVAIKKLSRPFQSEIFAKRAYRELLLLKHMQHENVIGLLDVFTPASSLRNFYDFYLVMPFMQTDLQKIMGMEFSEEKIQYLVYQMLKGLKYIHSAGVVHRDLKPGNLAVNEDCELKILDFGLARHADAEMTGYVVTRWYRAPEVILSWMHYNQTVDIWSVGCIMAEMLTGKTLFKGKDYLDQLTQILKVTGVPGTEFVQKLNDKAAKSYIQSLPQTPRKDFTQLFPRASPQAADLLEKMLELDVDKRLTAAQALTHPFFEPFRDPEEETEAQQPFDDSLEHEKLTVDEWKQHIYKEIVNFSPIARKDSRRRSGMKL

[14] = target: Homeodomain-interacting protein kinase 3 (Homo sapiens) (UniProt Q9H422); assay: Binding affinity to wild-type human partial length HIPK3 (M153 to N562 residues) expressed in mammalian expression system assessed as residual binding level at 1 uM by Kinomescan method relative to control
Chain of Homeodomain-interacting protein kinase 3 (Homo sapiens) (Q9H422 whole entry, looked up, the tested form may be a part, canonical isoform): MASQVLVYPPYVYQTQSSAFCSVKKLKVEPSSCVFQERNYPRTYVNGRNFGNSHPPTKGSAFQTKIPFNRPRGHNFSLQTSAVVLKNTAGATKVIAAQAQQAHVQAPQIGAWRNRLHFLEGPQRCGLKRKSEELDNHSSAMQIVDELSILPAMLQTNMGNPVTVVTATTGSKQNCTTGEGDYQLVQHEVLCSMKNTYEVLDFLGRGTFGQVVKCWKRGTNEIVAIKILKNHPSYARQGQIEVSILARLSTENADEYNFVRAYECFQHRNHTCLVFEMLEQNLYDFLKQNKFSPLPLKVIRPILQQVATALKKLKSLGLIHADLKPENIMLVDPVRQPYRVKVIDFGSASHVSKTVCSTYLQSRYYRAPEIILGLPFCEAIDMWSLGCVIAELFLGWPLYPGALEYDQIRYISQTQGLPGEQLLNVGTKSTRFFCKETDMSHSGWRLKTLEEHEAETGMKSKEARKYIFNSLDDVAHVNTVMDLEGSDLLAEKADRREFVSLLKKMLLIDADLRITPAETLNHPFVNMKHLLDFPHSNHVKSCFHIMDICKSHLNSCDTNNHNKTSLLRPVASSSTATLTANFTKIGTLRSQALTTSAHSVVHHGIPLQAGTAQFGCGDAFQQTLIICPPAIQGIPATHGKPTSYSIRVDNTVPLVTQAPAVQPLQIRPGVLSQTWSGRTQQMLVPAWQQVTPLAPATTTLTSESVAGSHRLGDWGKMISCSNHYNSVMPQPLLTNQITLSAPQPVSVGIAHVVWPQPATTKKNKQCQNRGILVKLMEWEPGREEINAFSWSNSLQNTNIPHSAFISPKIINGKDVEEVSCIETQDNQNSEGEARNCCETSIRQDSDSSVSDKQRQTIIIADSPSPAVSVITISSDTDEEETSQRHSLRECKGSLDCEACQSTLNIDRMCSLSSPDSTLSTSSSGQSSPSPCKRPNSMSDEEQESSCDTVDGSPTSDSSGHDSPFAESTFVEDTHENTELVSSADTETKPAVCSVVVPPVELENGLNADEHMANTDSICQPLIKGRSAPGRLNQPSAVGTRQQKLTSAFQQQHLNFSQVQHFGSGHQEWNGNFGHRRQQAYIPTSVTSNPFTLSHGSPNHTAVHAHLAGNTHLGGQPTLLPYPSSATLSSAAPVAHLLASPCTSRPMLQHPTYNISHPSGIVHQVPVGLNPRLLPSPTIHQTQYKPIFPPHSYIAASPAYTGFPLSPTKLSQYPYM

[15] = target: Phosphatidylinositol 4,5-bisphosphate 3-kinase catalytic subunit beta isoform (Homo sapiens) (UniProt P42338); assay: Binding affinity to wild-type human partial length PIK3CB (P118 to S1070 residues) expressed in mammalian expression system assessed as residual binding level at 1 uM by Kinomescan method relative to control
[16] = target: Rhodopsin kinase GRK1 (Homo sapiens) (UniProt Q15835); assay: Binding affinity to wild-type human full length GRK1 (M1 to S563 residues) expressed in mammalian expression system assessed as residual binding level at 1 uM by Kinomescan method relative to control
How it was run: (§2)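 Single-point kinome-wide KINOMEscan binding panel, test compound at 1 μM, run by the provider's standard protocol.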

[17] = target: Serine/threonine-protein kinase Nek3 (Homo sapiens) (UniProt P51956); assay: Binding affinity to wild-type human full length NEK3 (M1 to R506 residues) expressed in mammalian expression system assessed as residual binding level at 1 uM by Kinomescan method relative to control; how it was run: as §2
Chain of Serine/threonine-protein kinase Nek3 (Homo sapiens) (P51956 whole entry, the tested form may be a part): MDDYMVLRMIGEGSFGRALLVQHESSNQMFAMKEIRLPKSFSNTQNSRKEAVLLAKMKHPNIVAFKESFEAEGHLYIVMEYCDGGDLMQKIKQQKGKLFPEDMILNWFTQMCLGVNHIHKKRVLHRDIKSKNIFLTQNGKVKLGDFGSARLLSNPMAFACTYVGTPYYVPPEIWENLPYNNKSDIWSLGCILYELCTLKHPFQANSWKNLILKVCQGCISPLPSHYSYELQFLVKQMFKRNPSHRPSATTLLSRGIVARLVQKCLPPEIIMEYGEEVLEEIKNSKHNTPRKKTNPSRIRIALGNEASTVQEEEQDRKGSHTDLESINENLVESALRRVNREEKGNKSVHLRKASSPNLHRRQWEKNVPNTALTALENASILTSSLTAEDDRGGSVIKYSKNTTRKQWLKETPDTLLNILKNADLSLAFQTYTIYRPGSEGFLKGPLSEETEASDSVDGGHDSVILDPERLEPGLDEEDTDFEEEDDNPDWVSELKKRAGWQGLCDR

[18] = target: Proto-oncogene tyrosine-protein kinase ROS (Homo sapiens) (UniProt P08922); assay: Binding affinity to wild-type human partial length ROS1 (A1921 to N2240 residues) expressed in bacterial expression system assessed as residual binding level at 1 uM by Kinomescan method relative to control
[19] = target: Tyrosine-protein kinase ABL2 (Homo sapiens) (UniProt P42684); assay: Binding affinity to wild-type human ABL2 (A248 to G542 residues) expressed in bacterial expression system assessed as residual binding level at 1 uM by Kinomescan method relative to control; how it was run: as §1
[20] = target: 5'-AMP-activated protein kinase catalytic subunit alpha-1 (Homo sapiens) (UniProt Q13131); assay: Binding affinity to wild-type human partial length AMPK alpha1 (M1 to E306 residues) expressed in bacterial expression system assessed as residual binding level at 1 uM by Kinomescan method relative to control
Chain of 5'-AMP-activated protein kinase catalytic subunit alpha-1 (Homo sapiens) (Q13131 whole entry, looked up, the tested form may be a part): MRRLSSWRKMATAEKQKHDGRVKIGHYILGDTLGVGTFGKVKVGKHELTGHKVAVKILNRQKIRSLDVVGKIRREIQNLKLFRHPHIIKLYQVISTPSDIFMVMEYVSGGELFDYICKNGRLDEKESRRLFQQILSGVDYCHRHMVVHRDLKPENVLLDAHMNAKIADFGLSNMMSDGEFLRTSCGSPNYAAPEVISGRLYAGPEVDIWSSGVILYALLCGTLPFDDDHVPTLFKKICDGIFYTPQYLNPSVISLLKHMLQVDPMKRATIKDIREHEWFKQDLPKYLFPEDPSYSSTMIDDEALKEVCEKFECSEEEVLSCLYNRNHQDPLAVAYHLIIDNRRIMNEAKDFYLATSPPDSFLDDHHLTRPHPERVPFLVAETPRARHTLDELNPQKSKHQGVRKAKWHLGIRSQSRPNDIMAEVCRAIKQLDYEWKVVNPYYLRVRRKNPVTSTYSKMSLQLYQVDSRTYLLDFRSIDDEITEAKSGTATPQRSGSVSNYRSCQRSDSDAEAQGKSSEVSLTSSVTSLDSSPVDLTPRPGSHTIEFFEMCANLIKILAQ

CYP2C19 = CYP2C19 (Homo sapiens, UniProt P33261); assay: Residual activity of CYP2C19 in human liver microsomes at 10 uM using S-mephenytoin 4-hydroxylase as substrate preincubated for 5 mins followed by NADPH addition measured after 15 mins by LC/MS/MS analysis relative to control; details: probe S-mephenytoin (4-hydroxylation)
[21] = target: Serine/threonine-protein kinase PAK 2 (Homo sapiens) (UniProt Q13177); assay: Binding affinity to wild-type human partial length PAK2 (P151 to R525 residues) expressed in bacterial expression system assessed as residual binding level at 1 uM by Kinomescan method relative to control
[22] = target: Mitogen-activated protein kinase 15 (Homo sapiens) (UniProt Q8TD08); assay: Binding affinity to wild-type human partial length ERK8 (M1 to P437 residues) expressed in bacterial expression system assessed as residual binding level at 1 uM by Kinomescan method relative to control
Chain of Mitogen-activated protein kinase 15 (Homo sapiens) (Q8TD08 whole entry, the tested form may be a part): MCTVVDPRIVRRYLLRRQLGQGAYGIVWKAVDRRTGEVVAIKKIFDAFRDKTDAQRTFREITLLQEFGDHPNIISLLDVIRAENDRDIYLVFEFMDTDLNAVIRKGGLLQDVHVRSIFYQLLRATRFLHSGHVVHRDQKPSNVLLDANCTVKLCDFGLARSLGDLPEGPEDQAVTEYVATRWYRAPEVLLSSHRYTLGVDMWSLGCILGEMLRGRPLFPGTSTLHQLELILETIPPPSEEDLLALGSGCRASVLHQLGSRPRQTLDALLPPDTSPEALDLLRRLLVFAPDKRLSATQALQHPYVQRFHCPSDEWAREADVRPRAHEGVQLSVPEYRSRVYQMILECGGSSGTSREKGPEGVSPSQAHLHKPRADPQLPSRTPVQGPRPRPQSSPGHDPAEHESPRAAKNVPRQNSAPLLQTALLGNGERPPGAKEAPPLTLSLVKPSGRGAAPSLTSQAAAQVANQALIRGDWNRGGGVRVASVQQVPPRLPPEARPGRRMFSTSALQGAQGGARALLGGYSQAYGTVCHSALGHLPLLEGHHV

`C=CC(=O)Nc1cc(Nc2ncc(Cl)c(Nc3ccccc3S(=O)(=O)C(C)C)n2)c(OC)cc1N(C)CCN(C)C` gave an Activity [1] of 1.2%, an Activity [2] of 63% and an Activity [3] of 15%. It also gave an Activity [4] of 100%, an Activity [5] of 57% and an Activity [6] of 84%. It also gave an Activity [7] of 72%, an Activity [8] of 0.9% and an Activity [9] of 3.3%. It also gave an Activity [10] of 32%, an Activity [11] of 2.7% and an Activity [12] of 42%. For the same compound, the Activity [13] was 100%, the Activity [14] was 87% and the Activity [15] was 100%. It also gave an Activity [16] of 28%, an Activity [17] of 67% and an Activity [18] of 0%. The Activity [19] was 50%, the Activity [20] was 16% and the Activity at […], 10 µM (CYP2C19) was 86%. It also gave an Activity [21] of 62% and an Activity [22] of 73%.
